An excerpt weighted towards active compounds, which were near 1.8% of everything screened.
CHOP UPR activ = apoptotic UPR (CHOP) activation. CHO-CHOP luciferase reporter, luminescence; percent of tunicamycin response over DMSO baseline. activation, % at 10 µM. 0.34% of 330,000 active. AID 449763;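 active = at 10 µM dose, activation of 40% or more, normalized to positive control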;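 also: 100% = tunicamycin at 10 µg/mL and 0% = DMSO alone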
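Assay system: CHO cells with stable CHOP pathway luciferase reporter; Buffer or medium: F12 plus 10% serum; Times: 16-18 h cell attachment, then 6 h compound exposure, 37 °C; Signal: luciferase luminescence; Read-out basis: percent activation relative to tunicamycin control; Control set: tunicamycin high control, DMSO low control.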
CRFR2-BP antag = blocks CRF-induced signaling of the CRF-BP/CRF-R2 complex; HEK293 CRF-R2/CRF-BP, CRF-induced calcium fluorescence; inhibition, % at 11.8 µM; 0.59% of 350,000 active; AID 588475;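 active = inhibition of the ligand-induced calcium signal above about 50% at the single tested concentration, limit read from the data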
UPR XBP1 act = activators of adaptive arm of unfolded protein response (XBP1); CHO-XBP1 luciferase reporter, IRE1-XBP1 UPR activation, luminescence; percent of tunicamycin response, DMSO as zero; activation, % at 20 µM; 0.33% of 330,000 active; AID 463104;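 active = versus positive control, 20 µM dose yields 30% or more activation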;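 also: 100% = tunicamycin at 10 µg/mL and 0% = DMSO only wells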
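Material: CHO cell line with stable XBP1 luciferase reporter; buffer or medium: F12 medium containing 10% fetal bovine serum; compound: single point, 20 µM final compound, 1% DMSO; incubation: 6 h treatment, 37 °C; measured by: glow luminescence from Steady-Glo reagent; evaluation: activation, % of tunicamycin; control set: tunicamycin high, DMSO low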
Jurkat NFkB inh = lowers PMA/ionomycin-induced NF-kB signal in Jurkat cells | PMA/ionomycin-induced NF-kB luciferase reporter, luminescence | inhibition, % at 4 µM | 0.53% of 330,000 active; in the data active = inhibition above about 50%
697 NFkB inh = inhibitors of the PMA/ionomycin-induced NF-kB reporter in 697 B cells. 0.33% of 330,000 active. 697 B-cell NF-kB luciferase reporter, 16 h. inhibition, % at 4 µM; in the data active = inhibition above about 35%
Jurkat NFkB conf = lowers PMA/ionomycin-induced NF-kB signal in Jurkat cells | shares compounds with Jurkat NFkB inh | Jurkat NF-kB luciferase, 16 h | inhibition, % at 4 µM | 27% of 2,700 active | AID 435020;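 active = inhibition reaching about 45% at 4 µM in either replicate, limit read from the data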;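 also: plate controls were PMA/ionomycin stimulated DMSO wells for no effect and unstimulated DMSO wells for full effect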
The depositor's hits bear a star; x = not tested or not shown.

SMILES	CHOP UPR activ	CRFR2-BP antag	UPR XBP1 act	Jurkat NFkB inh	697 NFkB inh	Jurkat NFkB conf
COc1ccc(/C(C)=N/NC(=O)CNC(=O)c2ccncc2)c(OC)c1	0	-8	0	1	5	x
CN1CCN(c2ccc([N+](=O)[O-])cc2C(=O)c2ccc(Br)cc2)CC1	-3	-12	2	73*	-31	26
CCCCOc1ccc(-c2csc(N)n2)cc1[N+](=O)[O-]	8	-28	4	-167	-86	4
COc1ccccc1N=C1SC(C(=O)Nc2cccc(Cl)c2Cl)C(N)=C1C(N)=O (centres undefined)	-1	-7	-2	58*	-16	0
COc1cccc(/C=N/Nc2ncnc3c2ncn3Cc2ccccc2)c1O	0	0	2	63*	-34	67*
Cc1cc(NC(=O)c2cc(-c3cccs3)on2)no1	4	-56	3	-2	35	x
O=C1NC(=Nc2ccccc2)SC1Cc1cccc(Cl)c1Cl (centres undefined)	x	-54	x	x	x	x
CO[C@H]1O[C@H](C)[C@@H](O)C[C@H]1NC(=O)OCc1ccccc1	-1	10	-4	1	-6	x
C=Cn1cc[n+](CC(=O)c2ccc(Br)cc2)c1	3	10	-2	-2	-1	x
Cc1ccc(S(=O)(=O)Nc2cccc(-c3ccc4nncn4n3)c2)cc1	1	-9	8	59*	-8	48*
CC1Cn2c(nc3sc4c(c3c2=O)CC(C)(C)OC4)N1CCO (centres undefined)	2	23	1	8	0	x
COc1ccc2cc(CN(CC3CCCO3)C(=S)Nc3ccccc3)c(=O)[nH]c2c1 (centres undefined)	2	25	3	50	6	9
Cn1c(C(=O)Nc2ccc3c(c2)OCO3)cc2sccc21	0	15	3	-160	-140	-63
O=C(NC12CC3CC(CC(C3)C1)C2)c1ccc(-c2ccccc2Cl)o1	6	10	-4	-158	-217	-60
Cc1ccc(Nc2c([N+](=O)[O-])c(=O)n(C)c3ccccc23)cc1	-2	13	0	5	1	x
Fc1ccc(Nc2ccc3ccccc3n2)c(F)c1	1	-20	-4	-211	-242	-138
CCOc1ccccc1C1CC(=O)Nc2cc3c(cc21)OCO3 (centres undefined)	-3	4	4	63*	-1	60*
CC(=O)N1CC(C)Oc2ccc(S(=O)(=O)NC(CC(=O)O)c3ccccc3)cc21 (centres undefined)	1	-6	-5	6	3	x
CCCC1=C(C(=O)OCC)C(/C=C/c2ccccc2)n2ncnc2N1 (centres undefined)	1	-41	4	53*	-62	1
C(=C\c1ccccc1)/CSc1nnc(-c2ccncc2)n1Cc1ccco1	-3	39	-3	2	5	x
COc1cccc(C(=O)Nc2ccc(N3CCN(C(=O)c4cccs4)CC3)cc2)c1	0	3	1	52*	-79	14
CO/N=C/C(c1ncc(C(F)(F)F)cc1Cl)S(=O)(=O)c1ccccc1 (centres undefined)	0	-8	3	-2	-16	x
COc1ccc(C2CC(c3ccc4ccccc4c3)=NN2C(=O)COC(=O)C2CCC(=O)N2)cc1 (centres undefined)	5	-2	6	-196	-169	-133
CCOC(=O)c1c(C)[nH]c(C(=O)OCC(=O)c2ccccc2)c1C	4	-6	-3	-193	-220	-151
Cc1c(C(=O)C(=O)N2CC=C(c3ccccc3)CC2)c2ccccc2n1C	0	-11	3	53*	-52	20
SMILES	CHOP UPR activ	CRFR2-BP antag	UPR XBP1 act	Jurkat NFkB inh	697 NFkB inh	Jurkat NFkB conf
CC(C)(C)c1csc(Sc2ccc([N+](=O)[O-])cn2)n1	3	13	2	81*	4	40
Cc1ccc2nc(-c3ccccc3)cn2c1	-11	-16	-17	46	-7	x
COc1ccc(C(=O)Nc2cccc(C(=O)N/N=C/c3ccc(OC)cc3OC)c2)cc1	-4	8	-14	57*	-14	2
CCNC(=O)N1C[C@H]2CON(C)[C@H]2C[C@H]1c1ccccc1Br	x	-12	x	x	x	x
CSc1nc(N(C)NC(=O)c2ccc(F)cc2)c2ccccc2n1	-3	-5	0	51*	-1	33
COc1ccccc1/C=N/NS(=O)(=O)c1ccccc1	0	1	-2	91*	-20	9
CC1=NN(c2ccccc2)C(=O)/C1=C\c1cn(-c2ccccc2)nc1C	0	-18	-3	-1	12	x
CCOC(=O)c1cc(CC)sc1NC(=O)c1cccc(N2C(=O)CCC2=O)c1	6	18	2	57*	-68	8
COc1ccccc1C(=O)NCC(=O)NCCc1ccc(Cl)cc1	2	-3	-2	-2	11	x
Clc1ccc2c(c1)C(C1=NCCN1)c1ccccc1CS2 (centres undefined)	1	-14	1	63*	5	43*
O=C(NC12CC3CC(CC(C3)C1)C2)c1ccc(-c2ccc(Cl)cc2)o1	5	-10	5	-153	-180	-73
COc1ccc(OC)c(C(=O)COC(=O)c2[nH]c(C)c(C(C)=O)c2C)c1	3	-5	0	2	0	x
COc1ccc(NC(=O)/C(Cl)=C(/Cl)S(=O)Cc2ccccc2)cn1 (centres undefined)	-10	-55	-10	95*	-131	98*
COc1ccc(CC(=O)NCc2ccc(-n3cccc3)cc2)cc1OC	0	3	4	55*	-48	18
C=CCCC(=O)N1CCC(n2nccc2NC(=O)c2ccccc2C)CC1	1	-14	1	11	-1	x
COc1cccc(N2CCN(C(=O)c3[nH]c(C)c(C(C)=O)c3C)CC2)c1	1	-3	0	55*	-35	11
O=C1CC(c2cccc(Br)c2)c2cc3c(cc2N1)CCC3 (centres undefined)	1	-68	3	54*	-72	45
CC1(c2ccccc2)NC(=O)N(CC(=O)N(c2ccccc2)C2CCS(=O)(=O)C2)C1=O (centres undefined)	0	1	2	-16	8	x
CCOC(=O)c1c(CC(C)C)csc1NC(=O)c1ccccc1C(=O)O	0	13	-2	-5	-15	x
CCNC(=O)O/N=C(\C)c1sc(-c2ccc(Cl)cc2)nc1C	3	3	0	-171	-143	-100
COc1ccc(S(=O)(=O)NCc2ccncc2)cc1NC(=O)c1ccccc1	3	-5	-2	30	-44	x
Cc1ccc(C(=O)CSC2=C(C#N)C(c3ccco3)C3=C(CCCC3=O)N2)cc1 (centres undefined)	2	2	6	67*	-84	44

Screening data: PubChem BioAssay, Sanford-Burnham Center for Chemical Genomics
